# Most compounds without a hit are left out; they make up all but 3.8% or so of the library.
# CHO parental Ca: ATP-evoked calcium signal inhibitors, parental CHO, primary screen, counter-screen for OX1R antagonist project, cell-based, fluorescence, Fluo-8 calcium dye; 0.63% of 330,000 active; inhibition, % at 5.6 µM; parental CHO-K1, ATP-induced calcium, Fluo-8 fluorescence;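 active means inhibition above that plate's mean sample inhibition plus 3 SD, cut at about 26% in these data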
#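 Material – parental CHO cells · Reagent – ATP stimulus · Compound – single nominal dose of 5.6 µM per compound · Detection – Fluo-8 fluorescence · Read-out basis – percent inhibition of calcium signal · Controls – ATP-challenged DMSO wells low, unchallenged DMSO wells high · Repeats – no replicates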
# GPR7 antagonist: GPR7 receptor antagonists, primary screen, cell-based, fluorescence, single concentration; GPR7-expressing cells, fluorescence antagonist assay; Neuropeptides B/W receptor type 1 (Homo sapiens), P48145; AID 1861, 2009; 1.1% of 290,000 active; inhibition, % at 4.4 µM; in the data active means inhibition above about 16%, passing the limit was not always enough;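 further: cells stimulated with the agonist NPW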
# Target sequence (P48145 whole entry, looked up): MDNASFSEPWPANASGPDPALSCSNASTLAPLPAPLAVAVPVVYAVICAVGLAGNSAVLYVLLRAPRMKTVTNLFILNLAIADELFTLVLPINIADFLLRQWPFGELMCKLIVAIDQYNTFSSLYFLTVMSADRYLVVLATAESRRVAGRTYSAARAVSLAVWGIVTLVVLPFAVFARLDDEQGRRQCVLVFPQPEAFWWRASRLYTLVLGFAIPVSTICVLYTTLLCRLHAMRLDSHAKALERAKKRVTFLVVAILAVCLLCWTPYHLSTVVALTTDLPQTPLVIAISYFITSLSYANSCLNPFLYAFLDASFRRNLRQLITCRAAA
# OX1R antag-1: antagonists of human orexin 1 receptor (OX1R); OX1R-expressing cells, FRET antagonist read-out; AID 485270, 2010; 1.8% of 330,000 active; inhibition, % at 6.6 µM; Orexin/Hypocretin receptor type 1 (Homo sapiens), O43613; in the data active means inhibition mostly above about 38%, no sharp cut-off; inactive means mostly below about 40%
# MPTP block: mitochondrial permeability transition pore inhibitors, primary screen, biochemical, isolated mouse mitochondria, absorbance; Ca2+ swelling absorbance, 30 min; inhibition, % at 10 µM; 1.4% of 360,000 active;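 active means inhibition of 50% or more, scaled per plate between neutral and stimulator controls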
# OX1R antag-2: OX1R (HCRTR1) antagonists, primary screen, fluorescence, CHO/OX1R cells, Fluo-8 calcium, orexin A; AID 434989, 2010; 0.43% of 330,000 active; Fluo-8 calcium fluorescence; inhibition, % at 5 µM;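 active means inhibition above its plate's threshold, mean inhibition of all tested compounds on the plate plus 3 SD, cut at about 37% in these data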
# OX1R Fluo8 conf: OX1R (HCRTR1) antagonists, confirmation, fluorescence, CHO/OX1R cells, Fluo-8 calcium, orexin A; shares compounds with OX1R antag-2; orexin A calcium Fluo-8 fluorescence; inhibition, % at 5 µM; 38% of 1,100 active; AID 492963, 2010; in the data active means inhibition above about 29%
# CHO Ca counter: ATP-evoked calcium inhibition in parental CHO, counter-screen for OX1R antagonist project, cell-based, fluorescence, CHO-K1, triplicate. ATP-induced calcium, Fluo-8 fluorescence. AID 492965, 2010. shares compounds with OX1R antag-2. inhibition, % at 5.6 µM. 9.3% of 1,100 active;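 active means inhibition above a per-plate limit, the mean inhibition of that plate's test compounds plus 3 SD, cut at about 25% in these data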
# OX1R HTRF conf: OX1R (HCRTR1) antagonists, confirmation, cell-based, HTRF; shares compounds with OX1R antag-1; 49% of 1,800 active; OX1R-expressing cells, HTRF antagonist assay; AID 492964, 2010; inhibition, % at 6.6 µM; in the data active means inhibition above about 55%;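 further: CHO cells expressing OX1R stimulated with orexin A at about EC80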
# CHO-K1 HTRF cnt: signal inhibition in parental CHO-K1 cells, counter-screen for OX1R antagonist project, cell-based, HTRF; shares compounds with OX1R antag-1; HTRF counterscreen; inhibition, % at 6.6 µM; 48% of 1,800 active; in the data active means inhibition above about 17%
# A number is an active result; i = inactive; nt = not tested or not shown.
SMILES,CHO parental Ca,GPR7 antagonist,OX1R antag-1,MPTP block,OX1R antag-2,OX1R Fluo8 conf,CHO Ca counter,OX1R HTRF conf,CHO-K1 HTRF cnt
O=S(=O)(Nc1ccc(Cl)cc1)c1ccc2c(c1)CCO2,i,i,i,i,i,nt,nt,nt,nt
CN(C)S(=O)(=O)Oc1ccsc1C(=O)Nc1ccc(Br)cc1,i,i,i,i,i,nt,nt,nt,nt
Cc1nc2ccccc2n1CC(O)COc1ccc(Br)cc1 (configuration not stated),i,i,i,i,i,nt,nt,nt,nt
CC1=C(C(=O)OC(C)C)C(c2cccs2)C(C(=O)OC(C)C)=C(C)N1,i,i,i,i,i,nt,nt,nt,nt
CCOc1ccccc1NC(=O)COC(=O)C(CC(C)C)N1C(=O)C2CC=CCC2C1=O (configuration not stated),i,i,60,i,i,i,i,i,i
O=C(Nc1ccccc1N1CCOCC1)c1ccccc1NS(=O)(=O)c1ccc(F)cc1,i,i,i,i,i,nt,nt,nt,nt
O=C(Nc1ccc(Cl)c(Cl)c1)c1ccccc1,i,nt,i,i,i,nt,nt,nt,nt
CC(C)c1cccc(-c2csc(C(C)(O)c3ccccc3)n2)c1 (configuration not stated),nt,nt,nt,i,nt,nt,nt,nt,nt
O=c1c2ccccc2oc2cc(-c3ccc4cc[nH]c4c3)ccc12,i,nt,80,i,75,i,i,78,i
Cc1cccc2cc(C#N)c(NCCNS(=O)(=O)c3ccc4c(c3)OCCO4)nc12,i,i,73,i,i,32,i,64,i
COc1ccccc1N1CCN(C(=O)Nc2ccc(F)c(Cl)c2)CC1,i,i,i,i,i,nt,nt,nt,nt
CNC(=O)NC(=O)C(C)OC(=O)c1c2c(nc3ccccc13)/C(=C/c1cccs1)CC2 (configuration not stated),i,i,66,i,52,92,i,93,i
Cc1ccc(NC2CCCN(C(=O)c3cccc(-c4ncc[nH]4)c3)C2)cc1C (configuration not stated),i,i,93,i,i,65,i,92,i
COc1ccc(NC(=O)CSc2nc3sc(C)cc3c(=O)n2C)c(OC)c1,i,i,88,i,43,31,i,86,i
Cn1c(=O)c2c(SCC(=O)N3CCCCC3)nc(-c3ccccc3F)nc2n(C)c1=O,i,i,i,i,i,nt,nt,nt,nt
Fc1cccc(NC(=S)Nc2cccc3ccccc23)c1,i,i,i,i,i,nt,nt,nt,nt
CCn1c(SCC(=O)Nc2cc3oc4ccccc4c3cc2OC)nnc1-c1cccs1,i,i,83,i,50,49,i,89,i
Cc1ccc(-c2cc3nc4c(c(=O)n3[nH]2)CCCC4)cc1,i,i,i,i,i,nt,nt,nt,nt
Cc1cccc(NC(=O)/C(C#N)=C\c2cn(CC(=O)O)c3ccccc23)c1,i,i,82.7,i,i,37.2,i,78.2,i
CC(C)c1ccc(CN(C)C(=O)c2ccc(S(=O)(=O)NCc3ccco3)cc2)cc1,i,nt,42,i,44,i,25,i,i
Cc1ccccc1N(C=O)c1ccccc1C,nt,nt,nt,i,nt,nt,nt,nt,nt
CCOC(=O)C1=NNC(C(=O)c2ccccc2)C1c1ccc(Cl)cc1 (configuration not stated),i,i,i,i,i,nt,nt,nt,nt
Cc1cc(C)nc(NC(=O)CSc2nc3ccccc3s2)n1,i,i,98,i,43,42,i,82,i
CC1CC(C)CN(C(=S)SCc2nc(N)nc(Nc3ccccc3)n2)C1 (configuration not stated),i,i,75,i,40,48,i,77,i
Cc1cc(N/N=C/c2ccc(O)c(C)c2O)nc(-c2ccccc2O)n1,i,i,63.4,i,50.7,39.5,i,i,17.3
SMILES,CHO parental Ca,GPR7 antagonist,OX1R antag-1,MPTP block,OX1R antag-2,OX1R Fluo8 conf,CHO Ca counter,OX1R HTRF conf,CHO-K1 HTRF cnt
CCOc1ccc(-c2cc(N)n(S(=O)(=O)c3ccc(OC)c(OC)c3)n2)cc1,i,i,i,i,i,nt,nt,nt,nt
COc1ccccc1/C=C/C=C(\C#N)C(=O)NC(C)c1ccccc1 (configuration not stated),i,i,i,i,i,nt,nt,nt,nt
CN(c1ccccc1)S(=O)(=O)c1cccc(NC(=O)COc2cccc([N+](=O)[O-])c2)c1,i,nt,33,i,46,i,i,i,i
CCN(Cc1cnn(C)c1)Cc1nc(C(c2ccccc2)c2ccccc2)no1,i,i,i,i,i,nt,nt,nt,nt
O=C1c2ccc(Oc3ccc([N+](=O)[O-])cc3)cc2C(=O)N1CCO,i,i,i,i,i,nt,nt,nt,nt
C=CCn1c(SCC(=O)Nc2cc3oc4ccccc4c3cc2OC)nnc1-c1cnccn1,i,i,91,i,57,66,i,91,i
COc1ccc(N(CC(=O)NC(C)c2ccccc2)S(=O)(=O)c2c(C)noc2C)cc1 (configuration not stated),i,i,67.4,i,i,i,i,65.5,i
COc1ccccc1N1CCN(c2cc(C)nc3nc(C)nn23)CC1,i,i,i,i,i,i,i,nt,nt
COc1ccc(NC(=O)N2CCN(c3ccc([N+](=O)[O-])cc3)CC2)cc1,i,i,i,i,i,nt,nt,nt,nt
O=c1cc(-c2ccsc2)oc2ccc(-c3ccc4cc[nH]c4c3)cc12,i,nt,63,i,72,37,i,75,i
CCSc1ncnc2c1oc1ccccc12,i,i,i,i,i,nt,nt,nt,nt
Cc1ccc(-c2nc3cccnc3o2)cc1NC(=O)COc1ccc(Cl)cc1C,i,i,i,i,i,nt,nt,nt,nt
C=CCn1c(SCc2ccc(C(=O)Nc3nccs3)cc2)nnc1-c1ccc(C)c(Cl)c1,i,i,79.3,i,70.5,68.9,i,82.0,i
CC(C)Oc1cccc(C(=O)Nc2nnc([C@H]3C[C@H](O)[C@@H](CO)O3)s2)c1,nt,nt,nt,i,nt,nt,nt,nt,nt
CSc1cccc(N2CC(C(=O)NCCN3C(=O)S/C(=C\c4cccnc4)C3=O)CC2=O)c1 (configuration not stated),i,nt,145,i,i,67,i,112,33
CC(NC(C)c1ccccc1Cl)C(=O)Nc1cccc(S(=O)(=O)N2CCCCC2)c1 (configuration not stated),i,nt,88.2,i,89.5,79.9,i,88.8,i
COc1ccc(CN([C@H](C)CO)S(=O)(=O)N(Cc2ccccc2)[C@H](CO)C(C)C)cc1,i,nt,i,i,i,nt,nt,nt,nt

# Screening results from PubChem BioAssay.
